Compound activity from PubChem BioAssay.
This is a sample that favours compounds with a hit; in the whole collection about 1.9% have one here.
HGIII-sPLA2 inh – Blocks human group III sPLA2 activity; inhibition, % at 12.2 µM; hit rate 0.56% among 370,000; Q9NZ20; QFRET BODIPY PC-A2 liposome hydrolysis, fluorescence;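 active means inhibition above mean plus 3 SD of compounds lying within the high and low control bounds, cut at about 19% in these data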
PLCg1 inh – inhibitors of human phospholipase C gamma1. P19174. purified PLC-gamma1, fluorogenic substrate, fluorescence. inhibition, % at 12.2 µM. hit rate 0.84% among 370,000
PLC-beta3 inh – blocks human PLC-beta3 enzyme activity | Q01970 | hit rate 0.18% among 370,000 | inhibition, % at 12.2 µM | Purified PLC-beta3, fluorogenic substrate, fluorescence | AID 720704; in the data active means inhibition above about 11%
DAGLB inhibitor – diacylglycerol lipase beta (human) inhibition. Q8NCG7. HEK293T DAGLB membrane lysate, EnzChek fluorogenic substrate. inhibition, % at 5.17 µM. hit rate 0.059% among 340,000. AID 504411; in the data active means inhibition above about 34%
Target sequence (Q8NCG7 whole entry, looked up): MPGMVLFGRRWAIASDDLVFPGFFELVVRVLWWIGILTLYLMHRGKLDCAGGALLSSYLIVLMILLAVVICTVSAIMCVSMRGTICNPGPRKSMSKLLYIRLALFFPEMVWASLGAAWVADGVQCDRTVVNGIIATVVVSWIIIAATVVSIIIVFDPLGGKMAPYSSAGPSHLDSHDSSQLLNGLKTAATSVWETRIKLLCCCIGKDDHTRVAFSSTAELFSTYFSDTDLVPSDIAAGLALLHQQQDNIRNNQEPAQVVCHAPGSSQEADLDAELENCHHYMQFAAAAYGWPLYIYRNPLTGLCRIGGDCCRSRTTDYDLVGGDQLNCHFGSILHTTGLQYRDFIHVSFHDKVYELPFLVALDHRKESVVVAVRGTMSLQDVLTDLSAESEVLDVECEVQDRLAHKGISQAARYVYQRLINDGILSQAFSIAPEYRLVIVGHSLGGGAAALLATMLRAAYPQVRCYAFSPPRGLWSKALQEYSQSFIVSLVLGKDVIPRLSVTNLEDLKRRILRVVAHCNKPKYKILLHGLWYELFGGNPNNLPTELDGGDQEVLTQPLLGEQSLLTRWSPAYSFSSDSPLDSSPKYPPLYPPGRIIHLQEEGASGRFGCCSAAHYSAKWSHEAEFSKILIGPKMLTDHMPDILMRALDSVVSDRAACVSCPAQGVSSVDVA
Tb MetRS inh – Trypanosoma brucei MetRS inhibition; hit rate 0.4% among 360,000; AID 624268; inhibition, % at 11.9 µM; purified T. brucei MetRS, ATP depletion, Kinase-Glo luminescence;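 active means inhibition above a per-plate cutoff of the control wells' mean inhibition plus 3 SD, cut at about 5.5% in these data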
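technique = Kinase-Glo luminescence, ATP depletion format | system = purified MetRS (methionyl-tRNA synthetase) enzyme from Trypanosoma brucei | timing = 15 min preincubation, 2 h reaction, all 25 °C | evaluation = percent inhibition versus plate control medians | dosing = single dose, 11.9 µM final nominal, 0.9% final DMSO | also added = substrates ATP, L-methionine and bulk Escherichia coli tRNA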
PLCg1 ctr – PLC-gamma1 inhibition, counter-screen for PLC-beta3 hits; inhibition, % at 12.3 µM; AID 743258; shares compounds with PLCg1 inh; hit rate 3.1% among 3,300; purified PLC-gamma1, fluorogenic substrate, fluorescence
PLCb3 confirm – human PLC-beta3 inhibition, confirmation; shares compounds with PLCg1 inh; purified PLC-beta3, fluorogenic substrate fluorescence; inhibition, % at 12.3 µM; hit rate 1% among 3,300; AID 743261; in the data active means inhibition above about 11%
A number is an active result; - = inactive; . = no result shown. Unless noted, no stated cut-off is given here; in the data, active means inhibition above about 9.5%; inactive means the rest.

SMILES	HGIII-sPLA2 inh	PLCg1 inh	PLC-beta3 inh	DAGLB inhibitor	Tb MetRS inh	PLCg1 ctr	PLCb3 confirm
CC(=O)c1ccc(NC(=O)NC2CCCCN(Cc3cccc(Cl)c3)C2=O)cc1 (stereo not given)	-	11	-	.	.	-	-
CC1Cc2ccccc2N1C(=O)Cn1cc([N+](=O)[O-])cn1 (stereo not given)	-	-	13	-	-	-	-
O=C(CCSc1ccccc1)N1CCN(C(=O)c2ccco2)CC1	-	13.6	-	-	-	-	-
O=S1(=O)c2ccc(Br)cc2OC[C@H](Cc2ccccc2)N1Cc1cn(Cc2ccc(Cl)cc2)nn1	-	-	-	.	.	.	.
CC(=O)c1ccc(OC(C)C)c(CSC(=N)N)c1	-	12	12	-	-	-	-
CCN(CC)C(=O)CC[C@H]1CC[C@]2(CCCN(Cc3ccc(Br)cc3)C2)O1	-	-	-	.	.	.	.
CCCCCCCCN1C(=O)[C@@H](CC(=O)NCCC(C)C)C[C@@]2(C(=O)OC)C1=C[C@H](C(C)(C)C)O[C@@H]2C	-	-	-	.	.	.	.
CCC(C)(C)NC(=O)c1ccc(Sc2nncn2C)c([N+](=O)[O-])c1	-	-	-	-	-	.	.
COc1cc(/C=N\NC(=O)c2ccccc2F)ccc1Oc1ccc([N+](=O)[O-])cn1	-	9.6	-	-	-	-	-
CC(C)NC(=O)c1cc2cc([N+](=O)[O-])ccc2s1	-	13.9	11.9	-	-	-	-
CC1(C(=O)NS(=O)(=O)c2ccccc2Cl)CCN1C(=O)Cc1ccccc1Cl (stereo not given)	-	12	-	.	-	-	-
CC(C)C[C@@H](CN1CCC[C@H]1CN1C(=O)C(=O)NC[C@@H]1Cc1ccc(O)cc1)N1C[C@H](Cc2ccccc2)N(CC2CCCCC2)C(=O)C1=O	-	10	-	.	-	-	-
CS(=O)(=O)N1CCC(C(=O)NCc2ccc(Cl)cc2)CC1	-	11.5	-	-	-	-	-
O=[N+]([O-])c1ncn(Cc2ccccc2Cl)n1	-	-	13	-	-	-	-
CC(Nc1ccc(Br)cn1)c1cc(Cl)ccc1O (stereo not given)	-	9.7	-	-	-	-	-
Cc1cccc(Oc2nccc(C(F)(F)F)c2C(=O)Nc2ccc(F)cc2F)c1	-	-	-	-	-	.	.
CC1CCCC(C)N1C(=O)COC(=O)COc1ccc(C#N)cc1 (stereo not given)	-	11	-	-	-	-	-
CCN(C(=O)CSc1nnc(NCc2ccccc2)s1)C1CCS(=O)(=O)C1 (stereo not given)	-	12	-	-	-	-	-
CN(CCc1ccccc1)C(=O)c1ccc(NC(=O)Cc2ccc(NC(=O)C3CCN(C(=O)C4CC4)CC3)cc2)cc1	-	-	-	-	-	.	.
COC(=O)C1=C(C)N(Cc2cccc(C(F)(F)F)c2)C(=NCc2ccc(OC)cc2)NC1c1ccccc1 (stereo not given)	-	-	-	.	.	.	.
Cc1ccc(OCc2nnc(SCC(=O)Nc3ccc(S(=O)(=O)Nc4cc(C)nc(C)n4)cc3)n2Cc2ccco2)cc1	-	-	-	.	.	.	.
NC1=NC[C@@H](CC2CCCCC2)N1CCc1cc(C(F)(F)F)cc(C(F)(F)F)c1	.	.	.	-	-	.	.
C=C(C)C(=O)Nc1cccc(C2=NOC3(C2)C[C@@H](C(N)=O)N(C(=O)/C=C/CC)C3)c1 (stereo not given in full)	-	-	-	-	-	.	.
CCC(=O)Nc1cccc(NC(=S)NC(=O)c2ccc(Cl)cc2)c1	-	-	-	-	-	.	.
C[C@@H]1CN([C@H](C)CO)C(=O)c2cc(NC(=O)Nc3ccccc3)ccc2O[C@@H](C)CCCCO[C@H]1CN(C)S(C)(=O)=O	-	-	-	.	.	.	.
SMILES	HGIII-sPLA2 inh	PLCg1 inh	PLC-beta3 inh	DAGLB inhibitor	Tb MetRS inh	PLCg1 ctr	PLCb3 confirm
CCCSc1nc(C)c(CC(=O)OCC)c(=O)[nH]1	-	9.7	-	-	-	-	-
COc1ccc(-n2c(COc3ccc(C)cc3)n[nH]c2=S)cc1	-	-	-	-	-	.	.
N#CCCSCc1ccc(C(=O)O)o1	-	-	-	-	-	.	.
S=C(NC1CCCCC1)N1CCc2ccccc2C1	-	9.9	-	-	-	-	-
COCc1[nH][nH]c(=O)c1C=Nc1ccc(OC(F)(F)F)cc1	-	-	11	-	-	-	-
COc1ccc(N2CCN(C3CCCN(C(=O)CN4CCCC4=O)C3)CC2)cc1 (stereo not given)	-	9.8	-	-	-	-	-
COc1ccc(N2CCN(CCCNC(=O)Cn3c(=O)c4cccn4c4cccnc43)CC2)c(OC)c1	-	-	-	.	.	.	.
COCCn1c(SCC(=O)N2CCCC2)nc2c(c1=O)SCC2	-	-	10.7	-	-	-	-
C=CC[C@H](CC(=O)OC(C)(C)C)C(=O)OC[C@@H]1CCCN1C(=O)[C@@H](CC=C)CC(=O)NCCO	-	9.8	-	-	-	-	-
CCc1cc(C(=O)NNC(=S)NCC2CCCO2)cs1 (stereo not given)	-	-	-	-	-	.	.
O=C1/C(=C/c2cccc([N+](=O)[O-])c2)CCc2ccccc21	-	-	-	-	-	.	.
Cc1cccc(Cl)c1-n1nnnc1C1(C)CSCC(=O)N1Cc1ccc(F)cc1 (stereo not given)	-	-	-	.	.	.	.
N#CC(C#N)=C1NC2(CCCCC2)Cc2ccccc21	-	-	-	-	-	.	.
O=C(CN1CCNC(=O)C1)NCCc1ccc(Cl)cc1Cl	-	-	-	-	-	.	.
CCCCCCn1c(=O)n2n(c1=O)C[C@]1(OC(=O)NCC3CCCCC3)CN(S(=O)(=O)c3ccc(C)cc3)C[C@]1(O)C2	-	-	-	-	-	.	.
CCC1CCCCN1C(=O)CSc1nc2ncccc2[nH]1 (stereo not given)	-	10.8	-	-	-	-	-
C#CCCC(=O)Nc1sc2c(c1-c1nc3ccccc3s1)CCN(C(C)C)C2	-	-	-	.	.	.	.
CCC(C)c1ccccc1OCCCCN1CCCC1 (stereo not given)	-	-	-	-	-	.	.
COc1ccc(C(=O)c2ccccc2C(=O)c2ccccc2)cc1	-	-	-	-	-	.	.
O=C(NCCC1=CCCCC1)C(=O)NCC(c1ccco1)N1CCN(c2ccccc2)CC1 (stereo not given)	-	12.8	-	-	-	-	-
N#Cc1ccc(C23CC4(C2)[C@H](CN(Cc2ccc(-c5ccccc5)cc2)[C@@H]4c2ccccc2)C3c2ccc(C(F)(F)F)cc2)cc1 (stereo not given in full)	-	-	10.9	.	.	-	-
O=C(O)c1ccc2c(c1Nc1ccccc1)C(=O)c1ccccc1C2=O	-	10.1	-	-	-	-	-
C[C@@H]1Cc2c(O)c(O)cc(O)c2C(=O)O1	.	.	.	-	-	.	.
Cc1ccc(NP(=O)(c2ccc(N(C)C)cc2NC(=O)c2cccs2)N2CCOCC2)cc1 (stereo not given)	-	-	14.0	-	-	-	-
COC(=O)c1ccc2nc(-c3ccco3)c(Cc3ccsc3)n2c1	-	-	-	.	.	.	.
COc1ccc(S(=O)(=O)N2CCOCC2)cc1C(=O)NC1CCCCCC1	-	12	-	-	-	-	-
O=C1NC[C@H](Cc2ccccc2)N(C[C@H]2CCCN2C[C@H](Cc2ccccc2)N2C[C@H](Cc3ccccc3)N(CC3CCCCC3)C(=O)C2=O)C1=O	-	14	-	-	-	-	-
